APP 5'UTR act: APP 5'UTR luciferase reporter activation | SH-SY5Y APP 5'UTR luciferase reporter, luminescence; zero percent = DMSO vehicle wells | activation, % at 2 µM | 190,000 tested, 1% active | AID 1276;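 active means activation above a set limit, based on mean plus 3 SD of controls, cut at about 140% in these data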
STAT1 act: activators of IFN-gamma induced STAT1 signaling | activation (% of control), % at 5.5 µM | 200,000 tested, 2.6% active | AID 932 | NIH 3T3 STAT1-luciferase reporter, luminescence; 100% = IFN-gamma alone, no compound;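 active means activation above the screen-wide mean activation plus 3 SD, cut at about 130% in these data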;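 further: raw ratio to IFN-gamma control signal so 100% means no change and 0% no light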
FLuc act counter: affects firefly luciferase, flagging false hits in luciferase stimulation screens; ATPlite luciferase biochemical, luminescence, 10 min; 0 = ATP-free wells, 1 = DMSO control; 200,000 tested, under 10 active; P08659; activation factor at 10 µM;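 active means luciferase activation factor, scaled between plate controls, of at least 2 with compound at 10 µM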
Target sequence (P08659 whole entry, looked up): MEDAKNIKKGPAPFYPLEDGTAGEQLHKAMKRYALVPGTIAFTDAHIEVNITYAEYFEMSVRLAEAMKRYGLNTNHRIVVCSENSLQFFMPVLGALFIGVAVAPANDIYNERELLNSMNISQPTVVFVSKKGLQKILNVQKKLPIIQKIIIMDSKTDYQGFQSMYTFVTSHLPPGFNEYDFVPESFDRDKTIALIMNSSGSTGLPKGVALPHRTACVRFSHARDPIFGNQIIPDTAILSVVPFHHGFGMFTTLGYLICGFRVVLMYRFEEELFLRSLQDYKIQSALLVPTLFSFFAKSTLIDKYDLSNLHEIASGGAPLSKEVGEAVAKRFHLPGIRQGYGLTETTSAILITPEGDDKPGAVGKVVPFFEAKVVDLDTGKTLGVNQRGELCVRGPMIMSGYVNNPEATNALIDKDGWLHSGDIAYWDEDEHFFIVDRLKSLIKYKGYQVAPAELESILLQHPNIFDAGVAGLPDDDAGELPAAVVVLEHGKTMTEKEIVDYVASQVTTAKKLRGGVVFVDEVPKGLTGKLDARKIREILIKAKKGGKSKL
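Assay system – cell-free luciferase reagent · Medium – PBS-based ATP solution · Dosing – test compounds dosed from 2 mM stocks in 100% DMSO · Timing – 10 min, room temperature · Technique – light output (luminescence) · Measure – luminescence gain marking luciferase activators · Controls – No-ATP low control, compound-free enzyme-plus-ATP high control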
FLuc inh counter: counter-screen for luciferase assay inhibitors: firefly luciferase inhibition; P08659; ATPLite firefly luciferase biochemical luminescence, 10 min; inhibition, % at 10 µM; 200,000 tested, 1.5% active;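 active means inhibition above about 50% when tested at 10 µM, limit read from the data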
NF-kB neuron act: compounds increasing NF-kB expression in human neuronal cells. NF-kB reporter expression; stronger effect = higher value. fold change at 12.5 µM. 190,000 tested, 1.6% active. AID 1239; in the data active means fold change above about 3.3
Active calls of the source: *; . = no result shown. This is a sample that favours compounds with a hit; in the whole collection about 4.1% have one here.

SMILES | APP 5'UTR act | STAT1 act | FLuc act counter | FLuc inh counter | NF-kB neuron act
O=C(/C=C/Nc1ccc(Br)cc1F)c1ccco1 | 135 | 25 | 0 | 97* | 4.7*
CC(=O)c1c(C)[nH]c(C(=O)CSc2nnc(-c3ccccc3)o2)c1C | -6 | 89 | 1.1 | -9 | 0.94
Cc1ccc(NC2=Nc3ccccc3N3C2=Nc2c(c(C)nn2-c2ccccc2)C3c2ccc(O)c(O)c2)cc1 (stereo unspecified) | 11 | 100 | 1.1 | -11 | 0.54
Cc1nn2c(-c3ccccc3)ccnc2c1-c1ccccc1 | 46 | 123 | 0.7 | 29 | 2.1
CCn1c(C)cc(C=C2C(=O)c3ccccc3C2=O)c1C | 156* | 122 | 0.2 | 79* | 3.4*
Cc1ccc(NC(=O)C(=O)Nc2ccc(C)cn2)nc1 | 23 | 117 | 1 | 4 | 2.6
O=C(Nc1nccs1)C1Cc2ccccc2CN1S(=O)(=O)c1ccc(F)cc1 (stereo unspecified) | 155* | 123 | 0.9 | 6 | 1.6
COc1ccccc1Cn1c(/C=C/c2ccccc2)nc2ccccc21 | 38 | 112 | 0.6 | 43 | 2
COc1ccc(C(=O)Cc2ccc3c(c2)OCO3)c(O)c1 | 129 | 147* | 0.8 | 18 | 2.5
Cc1ccc2cc(S(=O)(=O)NCCCC(=O)O)ccc2c1 | 1 | 101 | 1 | -2 | 1.2
COc1ccc2c(c1)Cc1sc(NC(=O)c3ccccc3)nc1-2 | 29 | 134* | 1 | 1 | 1.4
COc1ccc(C(=O)Nc2ccc(C(=O)NCCc3ccccc3)cc2)cc1 | 1 | 103 | 1 | 0 | 1.1
COc1ccc(-c2[nH]ncc2N=Nc2cc(C)cc(C)c2)cc1 | -3 | 104 | 1 | -3 | 1.1
CCCC(=O)N=C1SC2CS(=O)(=O)CC2N1c1ccc(-c2nc3ccc(C)cc3s2)cc1 (stereo unspecified) | 125 | 131* | 0.8 | 21 | 1.4
O=C(c1ccccc1)c1cc2ccccc2o1 | 47 | 131* | 0.9 | 12 | 2.2
COC(=O)c1ccccc1NC(=O)C1CC=CCC1C(=O)O (stereo unspecified) | 4 | 100 | 1.1 | -10 | 1.3
CC(=O)c1ccc2noc(-c3ccccc3)c2c1 | -10 | 102 | 1 | -4 | 1.2
COc1ccc(-c2csc(NC(=O)CC(C)C)n2)cc1 | 36 | 108 | 1 | 0 | 2.1
COc1cc(-c2nc3ccc(N4CCN(C)CC4)cc3[nH]2)cc(OC)c1OC | 18 | 79 | 0.9 | 15 | 1.1
Cc1nn(C)cc1/C=C/C(=O)c1cccs1 | 126 | 116 | 0.4 | 63* | 6.3*
CC1CCN(CCn2c(=S)[nH]c3cc4c(cc3c2=O)OCO4)CC1 | -4 | 103 | 1 | -4 | 1.6
Cc1ccccc1-c1noc(-c2cccs2)n1 | 50 | 143* | 0.9 | 14 | 2.3
COc1ccc(C2OCC3(CO2)SC(=O)NC3=O)cc1 (stereo unspecified) | -14 | 101 | 1 | -2 | 1.5
O=C(N/N=C/C=C\c1ccco1)c1cccs1 | 24 | 130* | 0.9 | 15 | 2.1
CCOC(=O)c1sc(=NC(=O)CCSc2ccccc2)n(C)c1C | 29 | 136* | 1 | 2 | 0.99
SMILES | APP 5'UTR act | STAT1 act | FLuc act counter | FLuc inh counter | NF-kB neuron act
Cc1ccc(O)c(N=NC2=C(O)CC(C)(C)CC2=O)c1 | -36 | 94 | 0.4 | 62* | 2.8
N#Cc1ccc(CSc2nnc(Nc3ccccc3)s2)cc1 | -12 | 97 | 1.1 | -9 | 1.1
Cc1nc2nc(-c3ccc(Cl)cc3)cn2nc1C | 85 | 94 | 0.6 | 41 | 3.3*
Cc1nc(NCc2ccco2)c2c3c(sc2n1)CCC3 | 0 | 150* | 1.1 | -9 | 0.88
CC1CCc2nc(NC(=O)CN3CCN(Cc4ccc5c(c4)OCO5)CC3)sc2C1 (stereo unspecified) | 10 | 102 | 1.1 | -6 | 0.71
COC(=O)c1sc(NC(=S)NC(=O)c2ccccc2)nc1C | 84 | 110 | 0.4 | 63* | 1
Cn1c(=O)n(C)c2cc(S(=O)(=O)NCCOCCO)ccc21 | -3 | 103 | 1.1 | -10 | 1.1
COc1ccccc1NS(=O)(=O)c1cccc(NC(=O)c2cc3ccccc3oc2=O)c1 | 97 | 140* | 0.9 | 7 | 2.8
c1ccc2c(Cn3nnc4ccccc43)cccc2c1 | 0 | 102 | 1 | -4 | 1.3
Cc1cc([N+](=O)[O-])ccc1NC(=O)c1ccco1 | 0 | 104 | 1 | -1 | 1.6
CCCCOc1ccccc1-c1cc(C(=O)O)[nH]n1 | 7 | 103 | 1 | -2 | 0.97
Cc1c(C(=O)Nc2nc3ccccc3[nH]2)oc2ccccc12 | 182* | 162* | 0.5 | 53* | 8.1*
N#C/C(=C/c1ccc(N2CCCCC2)o1)C(=O)Nc1ccc2ccccc2c1 | 18 | 113 | 0.7 | 29 | 1.1
O=C(/C=C/c1cccc([N+](=O)[O-])c1)Nc1ccc(Cl)cn1 | 45 | 113 | 1 | 0 | 0.56
COc1ccc(Cc2nnc(SCC(=O)N3CCCC(C)C3)o2)cc1 (stereo unspecified) | -13 | 96 | 1 | -4 | 0.85
Cc1nc(NC(=O)c2ccc(Br)s2)sc1C(=O)N(C)C | 132 | 138* | 0.6 | 40 | 3
Cc1nc2cncc(Br)c2n1C | 3 | 104 | 1 | -4 | 1.2
O=C(O)c1cccc(-c2nnn(Cc3ccccc3Cl)n2)c1 | 21 | 67 | 0.9 | 14 | 4.2*
Clc1ccc(CSc2nnc(-c3ccncc3)o2)cc1 | -8 | 91 | 1.1 | -6 | 0.96
Cc1ccc(N2CCN(c3ccc(NCc4nc5ccccc5n4C)cc3)CC2)cc1 | -15 | 99 | 1 | -4 | 0.96
CCC(C(=O)NC1CCCCC1)n1c(SCc2cccc(C)c2)nc2ccncc21 (stereo unspecified) | 6 | 106 | 0.3 | 68* | 0.97
N/C(=N\OC(=O)c1cccnc1)c1ccccc1Cl | 12 | 131* | 0.6 | 40 | 1.6
Cc1cc(C(=O)COC(=O)c2csc3c2CCCC3)c(C)n1C | 10 | 103 | 1 | 0 | 1.1
c1ccc(COc2ccc(OCCCN3CCCC3)cc2)cc1 | 99 | 104 | 0.4 | 58* | 2
COc1ccc(CC(=O)NNC(=O)CCc2ccccc2)cc1OC | -2 | 100 | 0.9 | 5 | 1.1
SMILES | APP 5'UTR act | STAT1 act | FLuc act counter | FLuc inh counter | NF-kB neuron act
c1ccc2c(c1)CCN(C1=Nc3cccc4cccc1c34)C2 | 101 | 101 | 0.5 | 52* | 2.3
COc1ccc(N(C(C)C(=O)Nc2cccnc2)S(C)(=O)=O)cc1 (stereo unspecified) | -5 | 130* | 1.1 | -11 | 1
O=C(CC(Nc1ccccc1)C(=O)O)c1ccccc1 (stereo unspecified) | . | . | 0.2 | 78* | 3.3*
CC(=O)N1CCc2cc(N=NC3=C(O)CC(C)(C)CC3=O)ccc21 | 109 | 132* | 0.8 | 17 | 0.92
CC(C)(C)c1ccc(C(=O)CS(=O)(=O)c2ccccc2)cc1 | 140* | 97 | 0.5 | 54* | 0.86
COc1cc(Cl)cc(C2NC(=O)NC(C)=C2C(C)=O)c1OCC(=O)O (stereo unspecified) | -1 | 100 | 1 | 2 | 0.87
